{
  "source": "paper PMC5766413",
  "about": "(European journal of pharmacology, 2017)",
  "key": {"NK1 receptor [1]": {"test_system": "NK1 receptor", "details": "minipigs; ref unpublished observations; cited from earlier work"}, "NK1 receptor [2]": {"test_system": "NK1 receptor", "details": "dogs; ref unpublished observations; cited from earlier work"}, "NK1 receptor [3]": {"test_system": "NK1 receptor", "details": "monkeys; ref unpublished observations; cited from earlier work"}, "[4]": {"test_system": "colorectum of anesthetized, acutely spinalized rats", "test": "Colorectal manometry with balloon catheter", "assay_type": "in vivo, rat", "how_it_was_run": "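Urethane-anesthetized (1.2–1.4 g/kg SC) female rats, cord cut at T9–T10 ≥60 min before dosing, 37°C. Rectal balloon catheter was inflated in 0.1–0.2 ml saline steps to a steady 15–20 mmHg (0.3–0.7 ml total). Vehicle, then ascending SC doses in saline, 20–45 min apart. Pressure AUC over 0–5 min per dose; duration of raised activity noted; mean + S.D., ANOVA with Dunnett's test.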"}, "NK2 over NK1 receptors": {"test_system": "NK2 over NK1 receptors", "details": "ref Rupniak et al, unpublished results; cited from earlier work"}, "[5]": {"test_system": "blood pressure of guinea pigs", "details": "intra-arterial, ref Beattie et al, 1993; cited from earlier work"}, "[6]": {"test_system": "bladder of anesthetized, acutely spinalized rats", "assay_type": "in vivo, rat", "how_it_was_run": "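Acutely spinalized (T9–T10, ≥60 min earlier), urethane-anesthetized female rats. Capacity was taken as the mean of three saline fills (0.04–0.1 ml/min, urethra open) until leak. Meatus then clamped, bladder held at 70% capacity; vehicle and ascending IV or SC doses ≥20 min apart. Contraction defined as ≥5 mmHg above baseline within 5 min; onset, time to peak, 30-min AUC and response duration; mean + S.D.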"}, "[7]": {"test_system": "anesthetized, acutely spinalized rats", "test": "Other pharmacodynamic observations", "assay_type": "in vivo, rat", "how_it_was_run": "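In urethane-anesthetized female rats with T9–T10 cord transection ≥60 min before dosing, vehicle then ascending IV, SC or IM doses of test compound in 0.9% saline were given. Changes in skin color (ear and paw flushing), salivation and lacrimation were recorded when present; respiration was watched visually for obvious changes.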"}, "[8]": {"test_system": "human detrusor muscle strips", "details": "relative to KCL; ref Palea et al, 1996; cited from earlier work"}, "[9]": {"test_system": "blood pressure of anesthetized, acutely spinalized rats", "test": "Blood pressure", "assay_type": "in vivo, rat", "details": "up to 30 μg/kg IV and 300 μg/kg SC", "how_it_was_run": "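Female rats were anesthetized with urethane (1.2–1.4 g/kg SC) and kept at 37°C, with the spinal cord transected at T9–T10 at least 60 min before dosing. Test compound was given in 0.9% saline IV (200 μl plus 300 μl saline flush) or SC, vehicle first. Blood pressure was recorded continuously via the carotid artery, with heart rate derived off line from that signal. Values are change from the pre-dose baseline; one-way ANOVA.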"}},
  "note": "Like-named read-outs stand apart in the source and are kept apart here.",
  "data": [
    {"compound": "spantide I", "values": [
      {"measurement": "Effect on transient hypotension after IV injection of NKA and LMN-NKA", "setting": "NK1 receptor [1]", "result": "blocked"},
      {"measurement": "Effect on transient hypotension after IV injection of NKA and LMN-NKA", "setting": "NK1 receptor [2]", "result": "blocked"},
      {"measurement": "Effect on transient hypotension after IV injection of NKA and LMN-NKA", "setting": "NK1 receptor [3]", "result": "blocked"}
    ]},
    {"compound": "COc1ccccc1CN[C@H]1CCCN[C@H]1c1ccccc1", "note": "[CP-99,994]", "values": [
      {"measurement": "Effect on transient hypotension after IV injection of NKA and LMN-NKA", "setting": "NK1 receptor [1]", "result": "blocked"},
      {"measurement": "Effect on transient hypotension after IV injection of NKA and LMN-NKA", "setting": "NK1 receptor [2]", "result": "blocked"},
      {"measurement": "Effect on transient hypotension after IV injection of NKA and LMN-NKA", "setting": "NK1 receptor [3]", "result": "blocked"}
    ]},
    {"compound": "[Lys^3,Gly^8-R-gamma-lactam-Leu^9]-NKA(3–10) [GR 64349]", "values": [
      {"measurement": "Duration of action on colorectal pressure", "setting": "[4]; SC 100 and 300 μg/kg", "result": "20 to 25", "unit": "min"},
      {"measurement": "Increase in colorectal pressure", "setting": "[4]; SC, highest doses tested were 100 and 300 μg/kg", "result": "only at the highest doses tested"},
      {"measurement": "Selectivity for NK2 over NK1 receptors", "setting": "NK2 over NK1 receptors", "result": "> 250", "unit": "fold"},
      {"measurement": "Blood pressure effect", "setting": "[5]", "result": "transient drop in blood pressure"},
      {"measurement": "Duration of the bladder pressure response", "setting": "[6]; 1 μg/kg IV, N=3, mean ± S.D.", "result": "1.5 ± 0.07", "unit": "min"},
      {"measurement": "Duration of the bladder pressure response", "setting": "[6]; 300 μg/kg SC, N=4 for GR 64349, N=11 for LMN-NKA, mean ± S.D.", "result": "23.9 ± 12.22", "unit": "min"},
      {"measurement": "Onset of the increase in bladder pressure", "setting": "[6]; 0.01–10 μg/kg IV and 1–300 μg/kg SC", "result": "< 1", "unit": "min"},
      {"measurement": "Respiration (visual observation, words)", "setting": "[7]; LMN-NKA up to 300 μg/kg SC or IM, NKA and GR 64349 at the doses tested", "result": "No obvious changes in respiration"},
      {"measurement": "Flushing", "setting": "[7]; NKA at similar, GR 64349 at higher doses compared to LMN-NKA", "result": "transient flushing of the ears and paws"},
      {"measurement": "Maximal contraction of detrusor muscle strips", "setting": "[8]", "result": "equivalent to maximal KCL-induced contractions"},
      {"measurement": "Blood pressure effect", "setting": "[9]", "result": "No significant blood pressure changes"}
    ]}
  ]
}
